Results on 8 compounds are retold here after ChEMBL document CHEMBL1132328, “4-Hydroxy-1-[2-(4-hydroxyphenoxy)ethyl]-4-(4-methylbenzyl)piperidine: a novel, potent, and selective NR1/2B NMDA receptor antagonist” (J Med Chem, 1999).

The term IC50 denotes the midpoint of a concentration-inhibition curve. Low readings indicate higher potency, high ones lower potency. A word on the ED50: it is the dose that gives a 50% effect, or the effect in half of the subjects. As a reminder, the inhibition is the drop in the measured response relative to a control, in per cent. A higher inhibition goes with a response far below the control.

In assay [1] the target is Glutamate NMDA receptor; Grin1/Grin2c (Rattus norvegicus, UniProt P35439+Q00961). As to the kind of experiment: In vitro inhibitory concentration against NMDA responses at NR1A/2C receptors expressed in Xenopus oocytes. Type of assay: functional, cell-based, Oocyte.
Glutamate NMDA receptor; Grin1/Grin2c, sequence (Q00961 whole entry, other chains not shown): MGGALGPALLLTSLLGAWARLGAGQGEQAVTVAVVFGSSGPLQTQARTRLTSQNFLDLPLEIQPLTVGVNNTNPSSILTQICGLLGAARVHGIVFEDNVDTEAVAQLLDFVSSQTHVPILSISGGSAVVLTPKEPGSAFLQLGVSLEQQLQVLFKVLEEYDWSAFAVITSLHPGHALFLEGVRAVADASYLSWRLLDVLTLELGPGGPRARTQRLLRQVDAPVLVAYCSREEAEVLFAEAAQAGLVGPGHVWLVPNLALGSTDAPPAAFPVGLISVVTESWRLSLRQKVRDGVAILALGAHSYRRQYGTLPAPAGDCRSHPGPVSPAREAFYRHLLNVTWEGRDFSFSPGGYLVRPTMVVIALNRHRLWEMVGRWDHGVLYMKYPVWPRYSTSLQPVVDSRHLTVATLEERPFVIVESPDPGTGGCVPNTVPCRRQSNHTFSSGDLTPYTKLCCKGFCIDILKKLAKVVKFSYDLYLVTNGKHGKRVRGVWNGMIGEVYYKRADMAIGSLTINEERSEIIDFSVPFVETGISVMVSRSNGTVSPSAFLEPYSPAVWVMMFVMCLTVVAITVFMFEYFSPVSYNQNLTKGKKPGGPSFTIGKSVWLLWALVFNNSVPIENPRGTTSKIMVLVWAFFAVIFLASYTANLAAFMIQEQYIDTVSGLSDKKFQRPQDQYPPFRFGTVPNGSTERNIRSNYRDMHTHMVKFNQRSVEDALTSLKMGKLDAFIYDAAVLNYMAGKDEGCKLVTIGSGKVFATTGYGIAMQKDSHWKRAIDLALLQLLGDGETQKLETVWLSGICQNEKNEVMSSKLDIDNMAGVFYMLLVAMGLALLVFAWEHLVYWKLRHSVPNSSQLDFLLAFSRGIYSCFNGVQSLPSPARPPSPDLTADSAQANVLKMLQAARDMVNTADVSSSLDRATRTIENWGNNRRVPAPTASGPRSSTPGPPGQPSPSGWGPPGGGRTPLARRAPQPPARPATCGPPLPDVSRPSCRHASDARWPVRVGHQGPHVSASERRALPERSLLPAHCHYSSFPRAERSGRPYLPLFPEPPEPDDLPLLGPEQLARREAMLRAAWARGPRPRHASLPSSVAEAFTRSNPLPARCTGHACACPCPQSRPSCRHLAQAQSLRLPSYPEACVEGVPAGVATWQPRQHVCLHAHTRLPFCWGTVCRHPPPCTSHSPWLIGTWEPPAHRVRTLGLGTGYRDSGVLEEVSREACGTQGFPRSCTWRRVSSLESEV
Assay [2] deals with Glutamate NMDA receptor; Grin1/Grin2b (Rattus norvegicus, UniProt P35439+Q00960). As to the kind of experiment: In vitro inhibitory concentration against NMDA responses at NR1A/2B receptors expressed in Xenopus oocytes. Type of assay: functional, cell-based, Oocyte. In a few lines:
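Two-electrode voltage clamp of oocytes expressing cloned NR1A/2B, held at -70 mV in Ca2+-free Ringer (BaCl2 1.8 mM, Hepes 5 mM, pH 7.4). Drugs in DMSO (0.1–1% final) applied by bath perfusion. IC50 from partial 3–5-point concentration-inhibition curves fitted with residual minimum fixed at 0.15. Mean ± SE.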

Assay [3] has as its target Glutamate NMDA receptor; Grin1/Grin2a (Rattus norvegicus, UniProt P35439+Q00959). The experiment in a line: In vitro inhibitory concentration against NMDA responses at cloned NR1A/2A receptors expressed in Xenopus oocytes. Type of assay: functional, cell-based, Oocyte.
The target in assay [4] is T1, Adrenergic receptor alpha-1 (Rattus norvegicus, UniProt P15823+P23944+P43140).
T1 sequence (P15823 whole entry): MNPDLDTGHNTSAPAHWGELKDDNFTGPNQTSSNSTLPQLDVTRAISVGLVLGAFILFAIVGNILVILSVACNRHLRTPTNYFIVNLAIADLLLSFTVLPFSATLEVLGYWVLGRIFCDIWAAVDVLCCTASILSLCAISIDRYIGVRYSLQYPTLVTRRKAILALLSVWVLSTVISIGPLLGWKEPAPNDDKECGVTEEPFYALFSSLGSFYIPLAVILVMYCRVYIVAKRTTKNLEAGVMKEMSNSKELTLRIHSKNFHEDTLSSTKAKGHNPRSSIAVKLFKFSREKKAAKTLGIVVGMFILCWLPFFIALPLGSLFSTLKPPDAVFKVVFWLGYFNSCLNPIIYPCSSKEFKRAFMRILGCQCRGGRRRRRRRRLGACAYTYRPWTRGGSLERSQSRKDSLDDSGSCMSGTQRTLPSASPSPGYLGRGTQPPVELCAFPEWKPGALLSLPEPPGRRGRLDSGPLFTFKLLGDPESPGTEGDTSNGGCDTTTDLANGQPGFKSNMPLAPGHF
T1 sequence (P23944 whole entry): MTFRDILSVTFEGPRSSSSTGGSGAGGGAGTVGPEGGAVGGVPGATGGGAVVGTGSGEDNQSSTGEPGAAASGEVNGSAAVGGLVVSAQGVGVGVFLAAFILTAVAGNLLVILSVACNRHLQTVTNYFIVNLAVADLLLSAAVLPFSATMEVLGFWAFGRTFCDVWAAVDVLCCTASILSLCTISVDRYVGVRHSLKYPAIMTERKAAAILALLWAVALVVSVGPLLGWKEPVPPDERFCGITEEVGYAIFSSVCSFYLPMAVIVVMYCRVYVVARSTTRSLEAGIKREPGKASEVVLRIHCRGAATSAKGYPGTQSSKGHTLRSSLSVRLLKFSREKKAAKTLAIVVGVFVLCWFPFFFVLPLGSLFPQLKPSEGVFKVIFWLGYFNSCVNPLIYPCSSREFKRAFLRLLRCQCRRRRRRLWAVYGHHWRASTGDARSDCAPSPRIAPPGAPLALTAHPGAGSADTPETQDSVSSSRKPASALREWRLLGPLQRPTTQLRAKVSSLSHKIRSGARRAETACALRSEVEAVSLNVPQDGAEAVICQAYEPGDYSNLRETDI
T1 sequence (P43140 whole entry): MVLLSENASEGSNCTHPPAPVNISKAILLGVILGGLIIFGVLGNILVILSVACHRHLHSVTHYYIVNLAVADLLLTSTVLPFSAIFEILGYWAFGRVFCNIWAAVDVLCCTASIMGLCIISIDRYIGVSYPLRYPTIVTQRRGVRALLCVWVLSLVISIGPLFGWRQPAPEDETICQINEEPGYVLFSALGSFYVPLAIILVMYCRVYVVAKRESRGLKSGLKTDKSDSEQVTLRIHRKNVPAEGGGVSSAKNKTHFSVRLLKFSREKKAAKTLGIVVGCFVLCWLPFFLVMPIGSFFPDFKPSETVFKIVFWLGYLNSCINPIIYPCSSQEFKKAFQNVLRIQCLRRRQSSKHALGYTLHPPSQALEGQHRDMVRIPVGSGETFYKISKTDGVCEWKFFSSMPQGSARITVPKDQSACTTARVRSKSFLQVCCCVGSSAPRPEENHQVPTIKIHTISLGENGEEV
The experiment in a line: Affinity for alpha-1 adrenergic receptor in rat was determined by [3H]- prazosin binding assay. The gist of the method:
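Rat cortex membranes (sucrose/Tris homogenate, washed three times in 140 mM NaCl/5 mM MgCl2/50 mM Tris-HCl pH 7.4) incubated with 0.8 nM [3H]prazosin for 60 min at room temperature. Test compounds at nine concentrations in duplicate, 1% DMSO final. Nonspecific binding defined with phentolamine. Reaction stopped by filtration through GF/B filters, then scintillation counting. IC50 from a sigmoidal fit.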

The species entered for the next assay is Mus musculus. The experiment in a line: ED50 value was calculated by mouse electric shock assay (MES). Format: functional. The gist of the method:
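Anticonvulsant testing in mice by maximal electroshock. Compounds dissolved in 0.05 M Tris and given iv. Seizure protection tested at peak activity, 2 min after dosing.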

The test system of the next assay is Rattus. The experiment in a line: Inhibition of voltage -gated K+ currents was measured by whole cell voltage clamp recordings from dissociated rat superior cervical ganglion neurons at 10 uM. Format: functional. In a few lines:
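SCG neurons from 1–4-day-old rat pups, recorded 24–48 h after plating. Whole-cell clamp held at -60 mV; 30-ms steps to +50 mV. Bath solution Hepes/glucose pH 7.4; pipette solution KCl/K-aspartate/EGTA pH 7.3. Compound diluted from 10 mM DMSO stock and applied by local perfusion after control responses. Result given as percent inhibition of sustained K+ current.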

Glutamate NMDA receptor; Grin1/Grin2b, sequence (Q00960 whole entry, other chains not shown, the tested form may be a part): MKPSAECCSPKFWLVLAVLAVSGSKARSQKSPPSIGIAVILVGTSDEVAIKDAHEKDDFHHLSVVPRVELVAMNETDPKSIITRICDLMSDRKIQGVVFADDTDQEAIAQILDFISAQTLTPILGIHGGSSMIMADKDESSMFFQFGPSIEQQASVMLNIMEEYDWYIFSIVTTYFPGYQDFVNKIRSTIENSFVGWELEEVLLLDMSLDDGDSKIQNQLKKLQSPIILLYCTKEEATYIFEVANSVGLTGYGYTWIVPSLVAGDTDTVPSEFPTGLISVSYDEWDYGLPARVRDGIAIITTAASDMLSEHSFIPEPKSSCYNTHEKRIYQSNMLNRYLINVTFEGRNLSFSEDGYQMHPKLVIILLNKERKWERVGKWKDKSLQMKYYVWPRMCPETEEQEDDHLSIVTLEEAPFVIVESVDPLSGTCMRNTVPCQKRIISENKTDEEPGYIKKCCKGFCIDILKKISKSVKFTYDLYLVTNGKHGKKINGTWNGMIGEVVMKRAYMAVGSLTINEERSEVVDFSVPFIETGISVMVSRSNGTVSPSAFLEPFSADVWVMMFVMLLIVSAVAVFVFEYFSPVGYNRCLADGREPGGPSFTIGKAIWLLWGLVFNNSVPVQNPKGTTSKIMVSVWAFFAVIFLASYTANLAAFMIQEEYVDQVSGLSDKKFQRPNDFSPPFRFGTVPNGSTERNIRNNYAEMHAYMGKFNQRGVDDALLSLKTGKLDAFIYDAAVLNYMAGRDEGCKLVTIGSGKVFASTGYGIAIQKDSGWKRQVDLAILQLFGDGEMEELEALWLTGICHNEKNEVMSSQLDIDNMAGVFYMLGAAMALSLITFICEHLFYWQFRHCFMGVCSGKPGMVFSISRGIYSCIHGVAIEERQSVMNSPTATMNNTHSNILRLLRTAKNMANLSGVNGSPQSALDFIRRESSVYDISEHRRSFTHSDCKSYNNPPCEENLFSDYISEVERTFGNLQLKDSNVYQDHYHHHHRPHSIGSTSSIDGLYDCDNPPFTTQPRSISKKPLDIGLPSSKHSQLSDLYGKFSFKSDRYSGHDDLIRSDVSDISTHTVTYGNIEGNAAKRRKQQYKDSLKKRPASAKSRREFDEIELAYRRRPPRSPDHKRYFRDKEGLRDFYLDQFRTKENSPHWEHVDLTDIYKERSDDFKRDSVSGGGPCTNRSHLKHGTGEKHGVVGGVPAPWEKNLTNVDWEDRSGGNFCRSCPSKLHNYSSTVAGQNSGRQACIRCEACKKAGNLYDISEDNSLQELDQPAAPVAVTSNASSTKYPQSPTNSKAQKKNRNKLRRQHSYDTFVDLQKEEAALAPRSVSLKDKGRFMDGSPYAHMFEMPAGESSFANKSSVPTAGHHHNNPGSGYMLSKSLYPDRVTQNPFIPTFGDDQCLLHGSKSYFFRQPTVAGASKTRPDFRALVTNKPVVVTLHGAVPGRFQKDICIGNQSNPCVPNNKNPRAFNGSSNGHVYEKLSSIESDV
Glutamate NMDA receptor; Grin1/Grin2a, sequence (Q00959 whole entry, other chains not shown): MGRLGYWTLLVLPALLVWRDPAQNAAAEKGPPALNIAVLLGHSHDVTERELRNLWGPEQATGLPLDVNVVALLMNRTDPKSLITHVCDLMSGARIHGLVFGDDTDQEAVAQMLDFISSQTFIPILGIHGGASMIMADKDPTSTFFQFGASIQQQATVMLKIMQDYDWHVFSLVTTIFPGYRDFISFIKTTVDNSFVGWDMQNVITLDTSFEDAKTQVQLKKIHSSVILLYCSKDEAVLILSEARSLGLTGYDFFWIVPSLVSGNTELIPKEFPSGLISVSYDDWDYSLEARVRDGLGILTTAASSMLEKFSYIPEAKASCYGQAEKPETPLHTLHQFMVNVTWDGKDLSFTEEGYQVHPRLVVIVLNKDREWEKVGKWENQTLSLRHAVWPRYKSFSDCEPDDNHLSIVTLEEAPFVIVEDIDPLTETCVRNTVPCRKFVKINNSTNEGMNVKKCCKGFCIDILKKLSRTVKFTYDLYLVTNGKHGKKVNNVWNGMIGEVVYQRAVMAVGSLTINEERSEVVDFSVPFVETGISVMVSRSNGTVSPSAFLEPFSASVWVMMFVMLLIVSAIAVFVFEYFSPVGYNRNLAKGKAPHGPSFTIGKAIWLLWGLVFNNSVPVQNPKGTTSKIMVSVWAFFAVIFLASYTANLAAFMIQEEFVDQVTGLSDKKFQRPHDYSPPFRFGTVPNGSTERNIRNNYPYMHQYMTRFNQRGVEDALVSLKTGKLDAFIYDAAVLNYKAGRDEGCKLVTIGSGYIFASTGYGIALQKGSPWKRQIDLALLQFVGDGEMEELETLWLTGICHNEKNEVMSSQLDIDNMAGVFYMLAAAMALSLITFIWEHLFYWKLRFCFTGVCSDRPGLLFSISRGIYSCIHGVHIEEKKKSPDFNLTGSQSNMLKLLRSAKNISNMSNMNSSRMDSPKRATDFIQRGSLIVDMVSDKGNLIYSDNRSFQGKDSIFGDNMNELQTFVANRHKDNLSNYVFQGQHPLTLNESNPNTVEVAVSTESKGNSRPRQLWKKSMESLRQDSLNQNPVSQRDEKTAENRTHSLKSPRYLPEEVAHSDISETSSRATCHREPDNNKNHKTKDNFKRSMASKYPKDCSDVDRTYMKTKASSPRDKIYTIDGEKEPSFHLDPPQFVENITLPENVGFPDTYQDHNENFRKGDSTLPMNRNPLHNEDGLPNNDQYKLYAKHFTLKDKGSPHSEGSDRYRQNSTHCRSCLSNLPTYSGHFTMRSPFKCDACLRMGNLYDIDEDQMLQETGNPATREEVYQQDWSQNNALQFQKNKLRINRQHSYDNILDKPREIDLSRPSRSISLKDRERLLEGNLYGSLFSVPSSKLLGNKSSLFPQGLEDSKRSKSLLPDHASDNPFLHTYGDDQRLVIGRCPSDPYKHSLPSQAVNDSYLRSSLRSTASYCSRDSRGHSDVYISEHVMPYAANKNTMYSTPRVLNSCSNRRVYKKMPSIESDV

Consider `Oc1ccc(OCCN2CCC(c3ccccc3)CC2)cc1`, for which the IC50 in assay [1] is above 100 µM; in assay [2], 7.7 µM; in assay [3] it was 110 µM.
Turning to `c1ccc(CC2CCN(CCOc3ccccc3)CC2)cc1`, the IC50 is above 100 µM in assay [1], 0.63 µM in assay [2], 0.82 µM in assay [4] and above 100 µM in assay [3]. Besides, the ED50 in the assay filed under Mus musculus was 2 mg/kg. The inhibition at 10 µM in the assay on Rattus came out at 65%.
Turning to `Cc1ccc(CC2CCN(CCOc3ccc(O)cc3)CC2)cc1`, the half-inhibitory concentration (IC50) is above 100 µM in assay [1], 0.028 µM in assay [2], 1.8 µM in assay [4] and above 100 µM in assay [3]. Besides, the ED50 in the assay listed under Mus musculus is 0.7 mg/kg. In the assay on Rattus, this compound showed an inhibition at 10 µM of 67%.
For the compound `Cc1ccc(CC2(O)CCN(CCOc3ccc(O)cc3)CC2)cc1`, the IC50 in assay [1] is above 100 µM; in assay [2], 0.043 µM; in assay [4], 27 µM; in assay [3] it was above 100 µM. Further, in the assay listed under Mus musculus, the ED50 was 1.5 mg/kg. The compound further came in with an inhibition at 10 µM in the assay on Rattus of 23%.
`Oc1ccc(OCCN2CCC(Cc3ccc(F)cc3)CC2)cc1`: the IC50 in assay [1] is above 100 µM; in assay [2], 0.05 µM; in assay [4] it was 1.6 µM; in assay [3], 21 µM. In addition, the median effective dose (ED50) in the assay listed under Mus musculus was 3 mg/kg. Moreover, at 10 µM the inhibition in the assay with Rattus was 53%.
`Oc1ccc(OCCN2CCC(Cc3ccccc3)CC2)cc1`: the IC50 in assay [1] is above 100 µM; in assay [2], 0.025 µM; in assay [4] it was 0.47 µM; in assay [3], above 100 µM. Besides, in the assay filed under Mus musculus, the ED50 is 2 mg/kg. In the assay with Rattus, this compound registered an inhibition at 10 µM of 46%.
`C[C@@H]([C@H](O)c1ccc(O)cc1)N1CCC(Cc2ccccc2)CC1` [(R,S)-IFENPRODIL] displayed an IC50 in assay [4] of 0.22 µM. Moreover, the ED50 in the assay listed under Mus musculus is 7 mg/kg. In the assay with Rattus, this compound returned an inhibition at 10 µM of 54%.
Consider `OC(CN1CCC(Cc2ccc(F)cc2)CC1)c1ccc(Cl)cc1` (configuration not stated) [ELIPRODIL], for which the IC50 in assay [1] was 100 µM; in assay [2], 1.4 µM; in assay [4], 3.3 µM; in assay [3], 100 µM. The ED50 in the assay filed under Mus musculus is 1 mg/kg. This compound yielded an inhibition at 10 µM in the assay with Rattus of 67%.
